The values below come from ChEMBL document CHEMBL4808183, “Betulonic Acid Derivatives Interfering with Human Coronavirus 229E Replication via the nsp15 Endoribonuclease” (J Med Chem, 2021).

The source made the active and inactive calls. The rule behind the calls is not given here.

Data set [1] in a line: Antiviral activity against Human coronavirus 229E infected in human embryonic lung fibroblast cells assessed as reduction in virus-induced cytopathic effect incubated for 5 days by MTS cell viability assay. In kind it is functional, cell-based. To be noted: 120 h. In short, it runs like this:
(§1)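 Confluent HEL cell cultures given serial compound dilutions together with HCoV-229E at MOI 100 and held 5 days at 35 °C. Virus-induced CPE was scored by microscopy. MTS reagent was then added and absorbance at 490 nm read 24 h later. EC50 was taken from the MTS or microscopic read-out and CC50 from MTS. SI = CC50/EC50, both by MTS. Mean ± SEM of three independent experiments.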
On the technique in general: Protection from cytopathic effect is a common read-out in antiviral testing.

A short description of data set [2]: Antiviral activity against Human coronavirus 229E infected in human embryonic lung fibroblast cells assessed as reduction in virus-induced cytopathic effect incubated for 5 days by microscopy. In kind it is functional, cell-based. To be noted: 120 h. In short, it runs like this: as §1
Data set [3] can be described thus: Cytotoxicity against mock-infected human embryonic lung fibroblast cells incubated for 5 days by MTS assay. To be noted: time 5 day. It counts as cell-based. In short, it runs like this: as §1
Data set [4] can be described thus: Selectivity index, ratio of CC50 for cytotoxicity against mock-infected human embryonic lung fibroblast cells incubated for 5 days by MTS assay to EC50 for antiviral activity against Human coronavirus 229E infected in human embryonic lung fibroblast cells assessed as reduction in virus-induced cytopathic effect incubated for 5 days by MTS cell viability assay. To be noted: time 5 day, read-out: Ratio CC50/EC50. In kind it is toxicity, cell-based. An outline of the steps:
as §1
(Tetrazolium assays rely on reduction of a dye to a coloured formazan, in cell work by metabolically active cells.)

Data set [5] relates to Human immunodeficiency virus. Put plainly: Antiviral activity against HIV. It counts as functional, organism-based.
The test system of data set [6] is Herpes simplex virus unknown type. Put plainly: Antiviral activity against Herpes simplex virus. It counts as functional.
In another data set the test system is Vaccinia virus. Put plainly: Antiviral activity against Vaccinia virus. It counts as functional, organism-based. To be noted: Orthopoxvirus vaccinia.
The test system of another data set is Human adenovirus 2. Put plainly: Antiviral activity against Adenovirus. It counts as functional.
Data set [7] deals with Vesicular stomatitis virus. Description: Antiviral activity against Vesicular stomatitis virus. It counts as functional, organism-based.
The test system of a further data set is Coxsackievirus B4. Put plainly: Antiviral activity against Coxsackie B4 virus. It counts as functional, organism-based.
Data set [8] concerns Respiratory syncytial virus. Put plainly: Antiviral activity against Respiratory syncytial virus. In kind it is functional, organism-based.
Another data set has as its system Human respirovirus 3. Put plainly: Antiviral activity against Parainfluenza-3 virus. It counts as functional, organism-based.
The subject of the next data set is Reovirus sp. Description: Antiviral activity against Reovirus-1. It counts as functional, organism-based.
The subject of another data set is Sindbis virus. Put plainly: Antiviral activity against Sindbis virus. It counts as functional, organism-based.
Another data set concerns Punta Toro virus. Description: Antiviral activity against Punta Toro virus. It counts as functional, organism-based.
The test system of the next data set is Yellow fever virus. Description: Antiviral activity against Yellow fever virus. It counts as functional, organism-based.
In a further data set the test system is Influenza A virus. Description: Antiviral activity against Influenza virus. In kind it is functional.

What is called EC50 is the concentration that produces a half-maximal response. The CC50 is the concentration at which the toxic effect on the cells reaches its halfway point. Read a high CC50 as lower toxicity to the cells.

As for `C=C(C)[C@@H]1CC[C@]2(C(=O)O)CC[C@]3(C)[C@H](CC[C@@H]4[C@@]5(C)Cc6nnn(CCc7c[nH]c8ccc(OC)cc78)c6C(C)(C)[C@@H]5CC[C@]43C)[C@@H]12`, the EC50 in data set [1] was 0.88 µM; in data set [2], 0.3 µM. Further, the 50% cytotoxic concentration (CC50) at 120 h in data set [3] was determined as 8.9 µM. For the same compound, the selectivity ratio at 120 h in [4] was 10. Moreover, the result (in data set [5]; in data set [6]; with Vaccinia virus; with Human adenovirus 2; in data set [7]; with Coxsackievirus B4) was inactive. Moreover, the outcome (in data set [8]; with Human respirovirus 3; with Reovirus sp.; in the data set with Sindbis virus; in the data set on Punta Toro virus; in the data set with Yellow fever virus) was inactive. In addition, in the data set on Influenza A virus, the outcome was inactive.

Regarding `C=C(C)[C@@H]1CC[C@]2(C(=O)O)CC[C@]3(C)[C@H](CC[C@@H]4[C@@]5(C)Cc6nnn(Cc7ccc(N(C)C)cc7)c6C(C)(C)[C@@H]5CC[C@]43C)[C@@H]12`, the EC50 in [1] was 0.54 µM; in [2] it was 0.51 µM. The CC50 at 120 h in data set [3] turned out to be 16 µM. The selectivity ratio at 120 h in data set [4] was 31. Further, the result (in [5]; in [6]; in the data set on Vaccinia virus; in the data set with Human adenovirus 2; in [7]; in the data set on Coxsackievirus B4) was inactive. For the same compound, the result (in data set [8]; with Human respirovirus 3; in the data set on Reovirus sp.; with Sindbis virus; in the data set on Punta Toro virus; in the data set on Yellow fever virus) was inactive. Also, the outcome in the data set on Influenza A virus was inactive.

Consider `C=C(C)[C@@H]1CC[C@]2(C(=O)O)CC[C@]3(C)[C@H](CC[C@@H]4[C@@]5(C)CCC(=O)C(C)(C)[C@@H]5CC[C@]43C)[C@@H]12` [BETUNOLIC ACID], for which the EC50 in [1] and in data set [2] was above 100 µM throughout. The same compound returned a CC50 at 120 h in [3] above 100 µM.

Consider `C=C(C)[C@@H]1CC[C@]2(C(=O)O)CC[C@]3(C)[C@H](CC[C@@H]4[C@@]5(C)Cc6nnn(Cc7cc(OC)c(OC)c(OC)c7)c6C(C)(C)[C@@H]5CC[C@]43C)[C@@H]12`, for which the 50% effective concentration (EC50) came out at 1.9 µM in [1] and 1.6 µM in data set [2]. The half-maximal cytotoxic concentration (CC50) at 120 h in data set [3] was 10 µM. Also, in data set [4], the selectivity ratio at 120 h amounted to 5. Also, the result (in data set [5]; in [6]; in the data set with Vaccinia virus; with Human adenovirus 2; in [7]; with Coxsackievirus B4) was inactive. The result (in data set [8]; in the data set with Human respirovirus 3; in the data set with Reovirus sp.; in the data set with Sindbis virus; in the data set with Punta Toro virus; with Yellow fever virus) was inactive. Also, the outcome in the data set on Influenza A virus was inactive.

In the case of `C=C(C)[C@@H]1CC[C@]2(C(=O)O)CC[C@]3(C)[C@H](CC[C@@H]4[C@@]5(C)Cc6nnn(Cc7ccc(C)cc7)c6C(C)(C)[C@@H]5CC[C@]43C)[C@@H]12`, the EC50 was found to be 6.2 µM in data set [1] and 3.3 µM in data set [2]. In addition, the half-maximal cytotoxic concentration (CC50) at 120 h in data set [3] was found to be 57 µM. The selectivity ratio at 120 h in data set [4] was 9. For the same compound, the result (in data set [5]; in data set [6]; in the data set with Vaccinia virus; with Human adenovirus 2; in data set [7]; with Coxsackievirus B4) was inactive. In addition, the outcome (in [8]; in the data set on Human respirovirus 3; in the data set with Reovirus sp.; in the data set with Sindbis virus; in the data set with Punta Toro virus; with Yellow fever virus) was inactive. Moreover, the result with Influenza A virus was inactive.

In the case of `C=C(C)[C@@H]1CC[C@]2(C(=O)O)CC[C@]3(C)[C@H](CC[C@@H]4[C@@]5(C)Cc6nnn(CCCCCCC)c6C(C)(C)[C@@H]5CC[C@]43C)[C@@H]12`, the EC50 in data set [1] is 2 µM; in [2], 1.1 µM. In [3], this compound gave a 50% cytotoxic concentration (CC50) at 120 h of 16 µM. Also, the selectivity ratio at 120 h in data set [4] was determined as 8. Also, the outcome (in data set [5]; in data set [6]; in the data set with Vaccinia virus; in the data set on Human adenovirus 2; in [7]; in the data set with Coxsackievirus B4) was inactive. The result (in [8]; in the data set on Human respirovirus 3; in the data set on Reovirus sp.; in the data set on Sindbis virus; with Punta Toro virus; in the data set with Yellow fever virus) was inactive. Moreover, the outcome in the data set on Influenza A virus was inactive.

Take `C=C(C)[C@@H]1CC[C@]2(CO)CC[C@]3(C)[C@H](CC[C@@H]4[C@@]5(C)CC[C@H](O)C(C)(C)[C@@H]5CC[C@]43C)[C@@H]12` [BETULIN]: the values for the EC50 in [1] and in data set [2] were above 100 µM and 11 µM, respectively. The compound further yielded a CC50 at 120 h in data set [3] of 7.6 µM.

`CC(C)[C@@H]1CC[C@]2(C)CC[C@]3(C)[C@H](CC[C@@H]4[C@@]5(C)Cc6nnn([C@@H](C)c7ccccc7)c6C(C)(C)[C@@H]5CC[C@]43C)[C@@H]12`: the result (in [5]; in data set [6]; in the data set on Vaccinia virus; with Human adenovirus 2; in data set [7]; in the data set on Coxsackievirus B4) was inactive. In addition, the result (in data set [8]; in the data set with Human respirovirus 3; with Reovirus sp.; in the data set with Sindbis virus; in the data set on Punta Toro virus; with Yellow fever virus) was inactive. Also, the result in the data set with Influenza A virus was inactive.

`C=C(C)[C@@H]1CC[C@]2(C(=O)O)CC[C@]3(C)[C@H](CC[C@@H]4[C@@]5(C)Cc6nnn(CC7CCCCC7)c6C(C)(C)[C@@H]5CC[C@]43C)[C@@H]12`: the EC50 turned out to be 13 µM in [1] and 14 µM in [2]. In addition, the 50% cytotoxic concentration (CC50) at 120 h in data set [3] was 79 µM. Besides, the outcome (in data set [5]; in data set [6]; in the data set on Vaccinia virus; in the data set on Human adenovirus 2; in data set [7]; with Coxsackievirus B4) was inactive. Besides, the outcome (in [8]; in the data set on Human respirovirus 3; in the data set on Reovirus sp.; in the data set on Sindbis virus; with Punta Toro virus; in the data set with Yellow fever virus) was inactive. For the same compound, the result in the data set on Influenza A virus was inactive.
